In ChEMBL document CHEMBL4330069, “Boosting the efficacy of anti-MRSA β-lactam antibiotics via an easily accessible, non-cytotoxic and orally bioavailable FtsZ inhibitor” (Eur J Med Chem, 2019):
Values after ≈ are worked out from the molar mass of the structure shown.

Tests used:
Staphylococcus aureus [1] = experiment: Synergistic antibacterial activity against multidrug-resistant Staphylococcus aureus isolate 3267 in presence of cefuroxime by broth microdilution assay; type: functional
Outline: (§1)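 CLSI broth microdilution on clinical MRSA isolates. MICs were measured for the β-lactam alone, the test agent alone and the two combined. Compounds were dissolved in DMSO, and growth inhibition was scored by eye. FIC index is the sum, over both agents, of MIC in combination divided by MIC alone. An FIC index ≤0.5 was taken as synergy.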

Staphylococcus aureus [2] = experiment: Synergistic antibacterial activity against multidrug-resistant Staphylococcus aureus isolate 2895 in presence of cefuroxime by broth microdilution assay; type: functional; outline: as §1
Staphylococcus aureus [3] = experiment: Synergistic antibacterial activity against multidrug-resistant Staphylococcus aureus isolate 1749 in presence of cloxacillin by broth microdilution assay; type: functional
Outline: (§2)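 Clinical MRSA isolate panel; compound and β-lactam tested alone and in combination by CLSI broth microdilution, compounds dissolved in DMSO, growth inhibition scored by eye, run in duplicate. FIC index = FIC(compound) + FIC(drug), each the MIC in combination divided by the MIC alone; an index ≤ 0.5 was called synergy.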

Staphylococcus aureus [4] = experiment: Synergistic antibacterial activity against multidrug-resistant Staphylococcus aureus isolate 85 in presence of amoxicillin by broth microdilution assay; type: functional
Staphylococcus aureus [5] = experiment: Antibacterial activity against multidrug-resistant Staphylococcus aureus isolate 2901 by broth microdilution assay; type: functional
Outline: (§3)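 Broth microdilution MIC per CLSI guidelines against clinical MRSA isolates, for β-lactams and test compound alone and in combination. Compounds were dissolved in DMSO. Growth was read by eye, in duplicate. FIC index = FIC(compound) + FIC(drug); synergy defined as FIC index ≤0.5.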

Staphylococcus aureus [6] = experiment: Antibacterial activity against multidrug-resistant Staphylococcus aureus isolate 254 by broth microdilution assay; type: functional; outline: as §3
Staphylococcus aureus [7] = experiment: Synergistic antibacterial activity against multidrug-resistant Staphylococcus aureus isolate 1402 assessed as fractional Inhibitory concentration index in presence of meropenem by broth microdilution assay; type: functional
Outline: (§4)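 CLSI broth microdilution run on clinical MRSA isolates with each β-lactam alone, the test agent alone, and the two combined; agents dissolved in DMSO. Growth inhibition was read by eye. FIC index = FIC(compound) + FIC(β-lactam), where each FIC is the MIC in combination divided by the MIC alone. An index ≤0.5 was taken as synergy.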

Staphylococcus aureus [8] = experiment: Synergistic antibacterial activity against multidrug-resistant Staphylococcus aureus isolate 774 assessed as fractional Inhibitory concentration index in presence of cloxacillin by broth microdilution assay; type: functional
Staphylococcus aureus [9] = experiment: Synergistic antibacterial activity against multidrug-resistant Staphylococcus aureus isolate 3580 in presence of cloxacillin by broth microdilution assay; type: functional
Staphylococcus aureus [10] = experiment: Synergistic antibacterial activity against multidrug-resistant Staphylococcus aureus isolate 2973 in presence of cloxacillin by broth microdilution assay; type: functional; outline: as §1
Staphylococcus aureus [11] = experiment: Synergistic antibacterial activity against multidrug-resistant Staphylococcus aureus isolate 2973 in presence of cefuroxime by broth microdilution assay; type: functional; outline: as §1
Staphylococcus aureus [12] = experiment: Synergistic antibacterial activity against multidrug-resistant Staphylococcus aureus isolate 417 assessed as fractional Inhibitory concentration index in presence of cefuroxime by broth microdilution assay; type: functional
Staphylococcus aureus [13] = experiment: Synergistic antibacterial activity against multidrug-resistant Staphylococcus aureus isolate 85 in presence of cefuroxime by broth microdilution assay; type: functional
Staphylococcus aureus [14] = experiment: Synergistic antibacterial activity against multidrug-resistant Staphylococcus aureus isolate 2919 in presence of cloxacillin by broth microdilution assay; type: functional; outline: as §1
Staphylococcus aureus [15] = experiment: Synergistic antibacterial activity against multidrug-resistant Staphylococcus aureus isolate 256 in presence of amoxicillin by broth microdilution assay; type: functional; outline: as §1
Staphylococcus aureus [16] = experiment: Synergistic antibacterial activity against multidrug-resistant Staphylococcus aureus isolate 256 in presence of cloxacillin by broth microdilution assay; type: functional; outline: as §1
Staphylococcus aureus [17] = experiment: Synergistic antibacterial activity against multidrug-resistant Staphylococcus aureus isolate 200 assessed as fractional Inhibitory concentration index in presence of methicillin by broth microdilution assay; type: functional
Staphylococcus aureus [18] = experiment: Antibacterial activity against Staphylococcus aureus ATCC 29213 by broth microdilution assay; type: functional
Outline: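 Broth microdilution per CLSI guidelines; compounds dissolved in DMSO; single agents tested; growth inhibition read by eye; run in duplicate (table footnote states at least triplicates).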

Staphylococcus aureus [19] = experiment: Antibacterial activity against multidrug-resistant Staphylococcus aureus isolate 200 by broth microdilution assay; type: functional; outline: as §3
Staphylococcus aureus [20] = experiment: Synergistic antibacterial activity against multidrug-resistant Staphylococcus aureus isolate 256 in presence of meropenem by broth microdilution assay; type: functional; outline: as §1
Staphylococcus aureus [21] = experiment: Synergistic antibacterial activity against multidrug-resistant Staphylococcus aureus isolate 1344 in presence of cloxacillin by broth microdilution assay; type: functional; outline: as §2
Staphylococcus aureus [22] = experiment: Synergistic antibacterial activity against multidrug-resistant Staphylococcus aureus isolate 757 assessed as fractional Inhibitory concentration index in presence of cefuroxime by broth microdilution assay; type: functional
Staphylococcus aureus [23] = experiment: Synergistic antibacterial activity against multidrug-resistant Staphylococcus aureus isolate 3589 in presence of meropenem by broth microdilution assay; type: functional
Staphylococcus aureus [24] = experiment: Synergistic antibacterial activity against multidrug-resistant Staphylococcus aureus isolate 358 in presence of cloxacillin by broth microdilution assay; type: functional
[25] = Tmax in Sprague-Dawley rat at 50 mg/kg, po by UPLC-MS/MS analysis; type: ADME, organism-based; settings: in vivo
Staphylococcus aureus [26] = experiment: Antibacterial activity against multidrug-resistant Staphylococcus aureus isolate 1402 by broth microdilution assay; type: functional; outline: as §3
Staphylococcus aureus [27] = experiment: Synergistic antibacterial activity against multidrug-resistant Staphylococcus aureus isolate 2919 assessed as fractional Inhibitory concentration index in presence of meropenem by broth microdilution assay; type: functional
Staphylococcus aureus [28] = experiment: Synergistic antibacterial activity against multidrug-resistant Staphylococcus aureus isolate 200 assessed as fractional Inhibitory concentration index in presence of cefuroxime by broth microdilution assay; type: functional; outline: as §4
Staphylococcus aureus [29] = experiment: Synergistic antibacterial activity against multidrug-resistant Staphylococcus aureus isolate 3589 assessed as fractional Inhibitory concentration index in presence of methicillin by broth microdilution assay; type: functional
Staphylococcus aureus [30] = experiment: Synergistic antibacterial activity against multidrug-resistant Staphylococcus aureus isolate 1749 assessed as fractional Inhibitory concentration index in presence of amoxicillin by broth microdilution assay; type: functional; outline: as §4
Staphylococcus aureus [31] = experiment: Synergistic antibacterial activity against multidrug-resistant Staphylococcus aureus isolate 1344 assessed as fractional Inhibitory concentration index in presence of cloxacillin by broth microdilution assay; type: functional; outline: as §4
Staphylococcus aureus [32] = experiment: Synergistic antibacterial activity against multidrug-resistant Staphylococcus aureus isolate 1136 assessed as fractional Inhibitory concentration index in presence of cefuroxime by broth microdilution assay; type: functional; outline: as §4
Staphylococcus aureus [33] = experiment: Synergistic antibacterial activity against multidrug-resistant Staphylococcus aureus isolate 3589 in presence of methicillin by broth microdilution assay; type: functional
Staphylococcus aureus [34] = experiment: Synergistic antibacterial activity against multidrug-resistant Staphylococcus aureus isolate 254 assessed as fractional Inhibitory concentration index in presence of methicillin by broth microdilution assay; type: functional
Staphylococcus aureus [35] = experiment: Synergistic antibacterial activity against multidrug-resistant Staphylococcus aureus isolate 2728 in presence of cefuroxime by broth microdilution assay; type: functional; outline: as §1
Staphylococcus aureus [36] = experiment: Synergistic antibacterial activity against multidrug-resistant Staphylococcus aureus isolate 2728 in presence of methicillin by broth microdilution assay; type: functional; outline: as §1
Staphylococcus aureus [37] = experiment: Synergistic antibacterial activity against multidrug-resistant Staphylococcus aureus isolate 1449 in presence of cefuroxime by broth microdilution assay; type: functional; outline: as §2
Staphylococcus aureus [38] = experiment: Synergistic antibacterial activity against multidrug-resistant Staphylococcus aureus isolate 1136 assessed as fractional Inhibitory concentration index in presence of cloxacillin by broth microdilution assay; type: functional; outline: as §4
Staphylococcus aureus [39] = experiment: Synergistic antibacterial activity against multidrug-resistant Staphylococcus aureus isolate 757 in presence of cefuroxime by broth microdilution assay; type: functional

Work on `CCCCCCCCCNc1ccc(F)c(C(N)=O)c1F` yielded an MIC (Staphylococcus aureus [1]) of 2 µg/mL, an MIC (Staphylococcus aureus [2]) of 4 µg/mL and an MIC (Staphylococcus aureus [3]) of 0.5 µg/mL. For the same compound, the MIC (Staphylococcus aureus [4]) was 8 µg/mL, the MIC (Staphylococcus aureus [5]) was 512 µg/mL (≈ 1720 µM) and the MIC (Staphylococcus aureus [6]) was 16 µg/mL (≈ 53.6 µM). For the same compound, the “fractional inhibitory concentration index (FICI)” value (Staphylococcus aureus [7]) was 5, the “fractional inhibitory concentration index (FICI)” value (Staphylococcus aureus [8]) was 0.5 and the MIC (Staphylococcus aureus [9]) was 1 µg/mL. For the same compound, the MIC (Staphylococcus aureus [10]) was 1 µg/mL, the MIC (Staphylococcus aureus [11]) was 4 µg/mL and the “fractional inhibitory concentration index (FICI)” value (Staphylococcus aureus [12]) was 0.1. The MIC (Staphylococcus aureus [13]) was 2 µg/mL, the MIC (Staphylococcus aureus [14]) was 1 µg/mL and the MIC (Staphylococcus aureus [15]) was 16 µg/mL. For the same compound, the MIC (Staphylococcus aureus [16]) was 1 µg/mL, the “fractional inhibitory concentration index (FICI)” value (Staphylococcus aureus [17]) was 0.3 and the MIC (Staphylococcus aureus [18]) was 3.1 µM (≈ 0.925 µg/mL). For the same compound, the MIC (Staphylococcus aureus [19]) was 1020 µg/mL (≈ 3430 µM), the MIC (Staphylococcus aureus [20]) was 8 µg/mL and the MIC (Staphylococcus aureus [21]) was 1 µg/mL. For the same compound, the “fractional inhibitory concentration index (FICI)” value (Staphylococcus aureus [22]) was 0.1, the MIC (Staphylococcus aureus [23]) was 4 µg/mL and the MIC (Staphylococcus aureus [24]) was 1 µg/mL. The Tmax [25] was 2 h, the MIC (Staphylococcus aureus [26]) was 4 µg/mL (≈ 13.4 µM) and the “fractional inhibitory concentration index (FICI)” value (Staphylococcus aureus [27]) was 4.3. For the same compound, the “fractional inhibitory concentration index (FICI)” value (Staphylococcus aureus [28]) was 1, the “fractional inhibitory concentration index (FICI)” value (Staphylococcus aureus [29]) was 0.5 and the “fractional inhibitory concentration index (FICI)” value (Staphylococcus aureus [30]) was 1. For the same compound, the “fractional inhibitory concentration index (FICI)” value (Staphylococcus aureus [31]) was 0.1, the “fractional inhibitory concentration index (FICI)” value (Staphylococcus aureus [32]) was 0.1 and the MIC (Staphylococcus aureus [33]) was 4 µg/mL. For the same compound, the “fractional inhibitory concentration index (FICI)” value (Staphylococcus aureus [34]) was 0.3, the MIC (Staphylococcus aureus [35]) was 2 µg/mL and the MIC (Staphylococcus aureus [36]) was 4 µg/mL. The MIC (Staphylococcus aureus [37]) was 2 µg/mL, the “fractional inhibitory concentration index (FICI)” value (Staphylococcus aureus [38]) was 0.4 and the MIC (Staphylococcus aureus [39]) was 2 µg/mL.
